Calls of active or inactive are those of the source. No cut-off for these calls is given here.
Tests used:
A549 [1] = assay: Induction of apoptosis in human A549 cells assessed as caspase 3 activation at 100 uM; format: functional, cell-based
Procedure, shortened: (§1)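 Caspase-9 and caspase-3 activity: A549 cells given 100 µM for 6-24 h and lysed on ice 1 h. 80 µg lysate incubated with substrate at pH 7.2, 37 °C, 1 h in the dark. Caspase-9 read colorimetrically at 405 nm and caspase-3 with AFC substrate, ex 400 / em 520 nm. Reported as percent change versus the 0 h group.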

A549 [2] = assay: Cell cycle arrest in human A549 cells assessed as accumulation at S phase at 100 uM after 24 hrs; format: functional
Procedure, shortened: (§2)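 Flow cytometry of cell cycle: A549 (5 × 10^5 per 60 mm dish) treated next day with 50 or 100 µM for 24, 48 or 72 h. Adherent and floating cells pooled, fixed in PBS-MeOH 1:2 at 4 °C for at least 18 h, then stained 30 min in the dark with PI 50 µg/mL plus RNase A 50 µg/mL. Sub-G1 taken as the subdiploid fraction; at least three runs.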

A549 [3] = assay: Cell cycle arrest in human A549 cells assessed as accumulation at G1 phase at 50 uM after 24 hrs; format: functional; procedure, shortened: as §2
A549 [4] = assay: Induction of apoptosis in human A549 cells assessed as DNA fragmentation after 24 hrs; format: functional, cell-based
Procedure, shortened: (§3)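 Apoptosis by cytoplasmic mono- and oligonucleosomes (nucleosome ELISA): A549 cells given 1, 10 or 100 µM for 6, 12, 18 or 24 h and lysed, then lysate assayed photometrically. Expressed relative to control; three experiments, mean ± SE, ANOVA with Dunnett's test.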

A549 [5] = assay: Cell cycle arrest in human A549 cells assessed as accumulation at G2/M phase at 50 uM after 48 hrs; format: functional; procedure, shortened: as §2
A549 [6] = assay: Cell cycle arrest in human A549 cells assessed as accumulation at G1 phase at 100 uM after 48 hrs; format: functional; procedure, shortened: as §2
A549 [7] = assay: Induction of apoptosis in human A549 cells assessed as caspase 9 activation at 100 uM; format: functional, cell-based; procedure, shortened: as §1
A549 [8] = assay: Antioxidant activity in human A549 cells assessed as N-acetyl-l-cysteine-induced production of H2O2; format: functional, cell-based
Procedure, shortened: (§4)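 Intracellular ROS (H2O2/peroxide) by DCF fluorescence: A549 cells at 80% confluence exposed to 100 µM for 30 min, then 10 µM DCFH-DA 30 min in the dark, trypsinized and resuspended in PBS. Read by flow cytometry, ex 488 / em 525-550 nm. For scavenger tests, NAC (10 mM) or other agents given 30 min before compound.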

A549 [9] = assay: Reversal of inhibition of migration in human A549 cells at 10 uM in presence of N-acetyl-l-cysteine; format: functional, cell-based
Procedure, shortened: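 Transwell migration with 8 µm inserts, or Matrigel-coated inserts for invasion: 5 × 10^4 A549 cells in serum-free medium placed in the upper chamber over medium with 10% FBS, 24 h at 37 °C, 5% CO2. Migrated cells stained, dye extracted and read at 560 nm. Reported as percent of control; compound tested at 1 and 10 µM, with NAC pretreatment in reversal tests.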

A549 [10] = assay: Reversal of antiproliferative activity against human A549 cells in presence of nitro-L-arginine methyl ester; format: functional, cell-based
Procedure, shortened: (§5)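 ROS-dependence of growth inhibition: A549 cells pretreated with NAC (10 mM) or L-NAME (100 µM) for 2 h, then 100 µM compound for 24 h. Proliferation read by MTT assay at OD 570 nm.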

A549 [11] = assay: Cell cycle arrest in human A549 cells assessed as accumulation at G2/M phase at 50 uM after 24 hrs; format: functional; procedure, shortened: as §2
A549 [12] = assay: Cell cycle arrest in human A549 cells assessed as accumulation at subG1 phase at 100 uM after 24 hrs; format: functional; procedure, shortened: as §2
A549 [13] = assay: Induction of apoptosis in human A549 cells assessed as apoptotic nucleosome at 1 uM after 6 hrs; format: functional; procedure, shortened: as §3
A549 [14] = assay: Cell cycle arrest in human A549 cells assessed as accumulation at G1 phase at 50 uM after 48 hrs; format: functional; procedure, shortened: as §2
A549 [15] = assay: Antiproliferative activity against human A549 cells at 100 uM after 72 hrs by MTT assay; format: functional; conditions: A549, 72 h, values are per cent of control
Procedure, shortened: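 MTT proliferation: A549 grown in medium with 10% FBS to 70-80% confluence, then exposed to compound for 24, 48 or 72 h. MTT added for 3 h at 37 °C, formazan dissolved in 2-propanol, OD 570 nm with 650 nm reference. Expressed as percent of control at 24 h; mean ± SE.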

A549 [16] = assay: Induction of apoptosis in human A549 cells assessed as PARP cleavage at 100 uM; format: functional, cell-based
A549 [17] = assay: Induction of p21/WAF1 protein level in human A549 cells at 100 uM after 18 hrs by ELISA; format: functional, cell-based
Procedure, shortened: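 p53, p21/WAF1 and p27kip1 in A549 lysates by sandwich ELISA after 1, 10 or 100 µM for 6-24 h. Lysate incubated 2 h for p53 and p27kip1, 1 h for p21, at room temperature. HRP-streptavidin and TMB used, absorbance read at 450 nm, values from standard curves. Three experiments, mean ± SE.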

A549 [18] = assay: Induction of apoptosis in human A549 cells assessed as DNA fragmentation after 12 hrs; format: functional, cell-based; procedure, shortened: as §3
A549 [19] = assay: Cell cycle arrest in human A549 cells assessed as accumulation at G1 phase at 100 uM after 72 hrs; format: functional; procedure, shortened: as §2
A549 [20] = assay: Cell cycle arrest in human A549 cells assessed as accumulation at subG1 phase at 50 uM after 24 hrs; format: functional; procedure, shortened: as §2
A549 [21] = assay: Antioxidant activity in human A549 cells assessed as increase in dichlorofluorescein florescence intensity after 30 mins relative to untreated cells; format: functional, cell-based; procedure, shortened: as §4
A549 [22] = assay: Cell cycle arrest in human A549 cells assessed as accumulation at G2/M phase at 50 uM after 72 hrs; format: functional; procedure, shortened: as §2
A549 [23] = assay: Induction of apoptosis in human A549 cells assessed as apoptotic nucleosome at 100 uM after 6 hrs; format: functional; procedure, shortened: as §3
A549 [24] = assay: Reversal of antiproliferative activity against human A549 cells in presence of N-acetyl-l-cysteine; format: functional, cell-based; procedure, shortened: as §5
A549 [25] = assay: Cytotoxicity against human A549 cells after 72 hrs by MTT assay; format: functional, cell-based; conditions: A549, 72 h
A549 [26] = assay: Cell cycle arrest in human A549 cells assessed as accumulation at S phase at 100 uM after 48 hrs; format: functional; procedure, shortened: as §2
A549 [27] = assay: Cytotoxicity against human A549 cells after 24 hrs by TB dye exclusion assay; format: functional, cell-based; conditions: A549, 24 h

C=C1OC(=O)/C(=C/CCCCCCCCCCCCC)[C@@H]1O [ISOOBTUSILACTONE A]
Activity (A549 [1]): Active | Activity (A549 [2]): 38.95% | Activity (A549 [3]): 51.93% | Activity (A549 [4]): Active | Activity (A549 [5]): 15.91% | Activity (A549 [6]): 43.08% | Activity (A549 [7]): Active | Activity (A549 [8]): Active | Activity (A549 [9]): Active | Activity (A549 [10]): Active | Activity (A549 [11]): 17.26% | Activity (A549 [12]): 25.63% | Activity (A549 [13]): 3.5 | Activity (A549 [14]): 37.37% | growth, % of control at 100 µM (A549 [15]): 2.75% | Activity (A549 [16]): Active | Activity (A549 [17]): Active | Activity (A549 [18]): Active | Activity (A549 [19]): 41.73% | Activity (A549 [20]): 16.69% | Activity (A549 [21]): Active | Activity (A549 [22]): 13.64% | Activity (A549 [23]): 4.5 | Activity (A549 [24]): inactive | IC50 (A549 [25]): 1.02 µM | Activity (A549 [26]): 41.33% | IC50 (A549 [27]): 4.17 µM

From ChEMBL document CHEMBL1157401, “Anticancer activity of isoobtusilactone A from Cinnamomum kotoense: involvement of apoptosis, cell-cycle dysregulation, mitochondria regulation, and reactive oxygen species” (J Nat Prod, 2008)
